Source: ChEMBL document CHEMBL4765226, “Identification of a Human Toll-Like Receptor (TLR) 8-Specific Agonist and a Functional Pan-TLR Inhibitor in 2-Aminoimidazoles” (J Med Chem, 2016)
Active and inactive are the calls of the source. The rule behind the calls is not given here.

Legend:
Type in all cases: cell-based
[1] = molecular target: Toll-like receptor 5 (Homo sapiens, UniProt O60602); assay: Agonist activity at human TLR5 stably expressed in HEK293 cells cotransfected with secreted alkaline phosphatase assessed as induction of NFkappaB activation by quanti-blue SEAP reporter gene based spectrophotometric method
Sequence of Toll-like receptor 5 (O60602 whole entry): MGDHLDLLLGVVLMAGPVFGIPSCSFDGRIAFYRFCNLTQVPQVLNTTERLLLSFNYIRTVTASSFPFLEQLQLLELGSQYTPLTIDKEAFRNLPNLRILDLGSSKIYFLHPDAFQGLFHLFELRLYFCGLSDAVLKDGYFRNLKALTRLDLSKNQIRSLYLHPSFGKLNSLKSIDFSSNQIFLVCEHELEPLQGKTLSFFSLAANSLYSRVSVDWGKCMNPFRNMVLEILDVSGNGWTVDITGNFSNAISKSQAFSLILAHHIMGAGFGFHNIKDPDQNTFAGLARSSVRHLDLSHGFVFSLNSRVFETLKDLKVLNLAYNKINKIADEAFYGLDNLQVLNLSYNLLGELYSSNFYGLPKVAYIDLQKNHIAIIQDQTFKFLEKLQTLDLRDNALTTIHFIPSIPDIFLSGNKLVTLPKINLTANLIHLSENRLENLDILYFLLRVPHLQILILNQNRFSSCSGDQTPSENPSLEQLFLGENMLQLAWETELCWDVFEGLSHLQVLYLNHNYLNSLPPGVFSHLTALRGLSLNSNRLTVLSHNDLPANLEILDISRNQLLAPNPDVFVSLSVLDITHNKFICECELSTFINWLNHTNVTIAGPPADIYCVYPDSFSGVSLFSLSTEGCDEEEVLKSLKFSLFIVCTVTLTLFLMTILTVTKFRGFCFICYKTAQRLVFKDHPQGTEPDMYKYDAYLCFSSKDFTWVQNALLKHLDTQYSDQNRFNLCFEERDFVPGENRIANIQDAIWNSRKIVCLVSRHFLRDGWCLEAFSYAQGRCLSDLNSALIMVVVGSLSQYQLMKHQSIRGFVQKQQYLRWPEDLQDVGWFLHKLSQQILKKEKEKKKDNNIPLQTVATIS
How it was run: (§1)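 HEK293 cells stably co-transfected with the matching human TLR (2, 3, 4, 5, 7, 8 or 9) and NF-κB/AP-1-driven secreted alkaline phosphatase were kept in selection medium. About 10^5 cells/ml were incubated with graded concentrations of stimulus. sAP was read at 620 nm with a chromogen in detection medium. EC50 came from four-parameter logistic fits on quadruplicates.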

[2] = molecular target: T1, Toll-like receptor 7 (Homo sapiens) (UniProt Q9NYK1); assay: Agonist activity at human TLR7 stably expressed in HEK293 cells cotransfected with secreted alkaline phosphatase assessed as induction of NFkappaB activation by quanti-blue SEAP reporter gene based spectrophotometric method; how it was run: as §1
T1 sequence (whole entry): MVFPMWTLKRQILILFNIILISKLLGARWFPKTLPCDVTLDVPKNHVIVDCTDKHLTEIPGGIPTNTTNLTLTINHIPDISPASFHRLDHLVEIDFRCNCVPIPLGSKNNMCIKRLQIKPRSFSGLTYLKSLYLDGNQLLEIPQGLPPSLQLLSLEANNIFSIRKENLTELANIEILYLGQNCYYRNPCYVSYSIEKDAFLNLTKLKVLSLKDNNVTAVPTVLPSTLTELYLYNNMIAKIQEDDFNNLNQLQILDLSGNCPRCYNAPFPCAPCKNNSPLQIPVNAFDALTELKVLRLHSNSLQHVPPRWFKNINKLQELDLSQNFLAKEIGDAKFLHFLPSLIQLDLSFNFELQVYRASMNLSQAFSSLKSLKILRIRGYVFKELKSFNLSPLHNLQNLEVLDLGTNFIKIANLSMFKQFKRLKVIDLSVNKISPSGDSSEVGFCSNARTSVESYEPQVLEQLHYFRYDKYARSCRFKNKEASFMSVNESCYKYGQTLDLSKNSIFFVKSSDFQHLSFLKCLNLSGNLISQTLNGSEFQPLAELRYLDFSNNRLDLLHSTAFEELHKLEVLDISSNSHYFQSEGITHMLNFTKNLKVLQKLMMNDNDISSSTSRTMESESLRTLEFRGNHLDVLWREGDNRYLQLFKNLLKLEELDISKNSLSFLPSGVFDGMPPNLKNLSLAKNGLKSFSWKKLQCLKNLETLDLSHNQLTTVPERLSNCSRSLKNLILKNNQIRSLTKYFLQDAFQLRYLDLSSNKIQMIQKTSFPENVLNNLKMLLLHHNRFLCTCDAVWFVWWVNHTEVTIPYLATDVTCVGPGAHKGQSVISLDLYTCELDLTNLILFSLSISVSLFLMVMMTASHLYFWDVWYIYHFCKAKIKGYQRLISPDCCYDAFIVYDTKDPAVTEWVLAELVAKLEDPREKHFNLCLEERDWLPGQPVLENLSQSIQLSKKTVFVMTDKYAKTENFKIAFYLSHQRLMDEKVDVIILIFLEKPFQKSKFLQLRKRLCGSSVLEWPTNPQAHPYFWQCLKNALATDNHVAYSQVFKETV

[3] = molecular target: Toll-like receptor 2 (Homo sapiens, UniProt O60603); assay: Agonist activity at human TLR2 stably expressed in HEK293 cells cotransfected with secreted alkaline phosphatase assessed as induction of NFkappaB activation by quanti-blue SEAP reporter gene based spectrophotometric method; how it was run: as §1
Sequence of Toll-like receptor 2 (O60603 whole entry): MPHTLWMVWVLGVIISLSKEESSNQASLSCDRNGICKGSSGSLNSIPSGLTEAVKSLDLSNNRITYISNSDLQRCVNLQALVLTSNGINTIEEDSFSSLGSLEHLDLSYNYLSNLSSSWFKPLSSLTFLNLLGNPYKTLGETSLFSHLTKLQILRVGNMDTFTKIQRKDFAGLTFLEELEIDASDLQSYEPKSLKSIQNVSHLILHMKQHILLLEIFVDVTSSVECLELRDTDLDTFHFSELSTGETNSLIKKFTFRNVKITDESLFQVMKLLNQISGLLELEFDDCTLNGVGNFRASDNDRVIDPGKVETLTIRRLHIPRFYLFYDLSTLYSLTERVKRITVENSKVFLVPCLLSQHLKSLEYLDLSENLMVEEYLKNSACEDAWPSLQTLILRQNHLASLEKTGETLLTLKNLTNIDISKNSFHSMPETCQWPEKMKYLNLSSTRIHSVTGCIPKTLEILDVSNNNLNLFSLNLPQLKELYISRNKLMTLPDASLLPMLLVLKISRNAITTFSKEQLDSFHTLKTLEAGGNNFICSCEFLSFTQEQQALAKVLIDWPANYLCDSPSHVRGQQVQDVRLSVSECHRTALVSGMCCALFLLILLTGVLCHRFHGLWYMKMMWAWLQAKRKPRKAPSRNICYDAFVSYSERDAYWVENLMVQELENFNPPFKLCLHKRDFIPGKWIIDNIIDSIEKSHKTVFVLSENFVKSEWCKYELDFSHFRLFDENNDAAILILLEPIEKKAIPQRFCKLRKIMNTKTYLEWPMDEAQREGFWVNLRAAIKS

[4] = molecular target: Toll-like receptor 3 (Homo sapiens) (UniProt O15455); assay: Agonist activity at human TLR3 stably expressed in HEK293 cells cotransfected with secreted alkaline phosphatase assessed as induction of NFkappaB activation by quanti-blue SEAP reporter gene based spectrophotometric method; how it was run: as §1
Sequence of Toll-like receptor 3 (Homo sapiens) (O15455 whole entry): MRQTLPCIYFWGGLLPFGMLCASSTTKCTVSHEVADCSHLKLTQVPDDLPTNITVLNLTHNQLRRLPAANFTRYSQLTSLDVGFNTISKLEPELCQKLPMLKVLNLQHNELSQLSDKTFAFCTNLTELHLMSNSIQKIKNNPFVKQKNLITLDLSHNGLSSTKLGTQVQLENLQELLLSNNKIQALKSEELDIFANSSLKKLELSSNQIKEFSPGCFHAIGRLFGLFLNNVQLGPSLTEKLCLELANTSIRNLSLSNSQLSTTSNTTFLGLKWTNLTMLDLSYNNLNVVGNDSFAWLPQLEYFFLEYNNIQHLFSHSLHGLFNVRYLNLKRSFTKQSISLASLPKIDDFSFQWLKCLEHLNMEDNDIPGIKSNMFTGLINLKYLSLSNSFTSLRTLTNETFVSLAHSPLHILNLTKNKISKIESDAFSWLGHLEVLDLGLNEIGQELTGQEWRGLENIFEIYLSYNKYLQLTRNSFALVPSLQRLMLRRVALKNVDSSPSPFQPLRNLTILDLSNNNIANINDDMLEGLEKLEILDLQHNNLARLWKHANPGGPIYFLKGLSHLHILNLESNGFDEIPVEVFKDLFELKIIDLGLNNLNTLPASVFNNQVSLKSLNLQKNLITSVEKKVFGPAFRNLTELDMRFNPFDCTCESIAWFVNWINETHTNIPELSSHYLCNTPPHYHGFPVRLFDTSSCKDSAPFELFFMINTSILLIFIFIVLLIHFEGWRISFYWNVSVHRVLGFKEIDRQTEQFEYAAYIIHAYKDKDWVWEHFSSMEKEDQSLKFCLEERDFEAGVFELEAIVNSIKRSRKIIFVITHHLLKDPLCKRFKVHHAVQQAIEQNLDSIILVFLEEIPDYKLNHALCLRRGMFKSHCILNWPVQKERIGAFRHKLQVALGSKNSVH

[5] = molecular target: T2, Toll-like receptor 8 (Homo sapiens) (UniProt Q9NR97); assay: Agonist activity at human TLR8 stably expressed in HEK293 cells cotransfected with secreted alkaline phosphatase assessed as induction of NFkappaB activation by measuring maximal response by quanti-blue SEAP reporter gene-based spectrophotometric method; conditions: filed as agonist
T2 sequence (whole entry): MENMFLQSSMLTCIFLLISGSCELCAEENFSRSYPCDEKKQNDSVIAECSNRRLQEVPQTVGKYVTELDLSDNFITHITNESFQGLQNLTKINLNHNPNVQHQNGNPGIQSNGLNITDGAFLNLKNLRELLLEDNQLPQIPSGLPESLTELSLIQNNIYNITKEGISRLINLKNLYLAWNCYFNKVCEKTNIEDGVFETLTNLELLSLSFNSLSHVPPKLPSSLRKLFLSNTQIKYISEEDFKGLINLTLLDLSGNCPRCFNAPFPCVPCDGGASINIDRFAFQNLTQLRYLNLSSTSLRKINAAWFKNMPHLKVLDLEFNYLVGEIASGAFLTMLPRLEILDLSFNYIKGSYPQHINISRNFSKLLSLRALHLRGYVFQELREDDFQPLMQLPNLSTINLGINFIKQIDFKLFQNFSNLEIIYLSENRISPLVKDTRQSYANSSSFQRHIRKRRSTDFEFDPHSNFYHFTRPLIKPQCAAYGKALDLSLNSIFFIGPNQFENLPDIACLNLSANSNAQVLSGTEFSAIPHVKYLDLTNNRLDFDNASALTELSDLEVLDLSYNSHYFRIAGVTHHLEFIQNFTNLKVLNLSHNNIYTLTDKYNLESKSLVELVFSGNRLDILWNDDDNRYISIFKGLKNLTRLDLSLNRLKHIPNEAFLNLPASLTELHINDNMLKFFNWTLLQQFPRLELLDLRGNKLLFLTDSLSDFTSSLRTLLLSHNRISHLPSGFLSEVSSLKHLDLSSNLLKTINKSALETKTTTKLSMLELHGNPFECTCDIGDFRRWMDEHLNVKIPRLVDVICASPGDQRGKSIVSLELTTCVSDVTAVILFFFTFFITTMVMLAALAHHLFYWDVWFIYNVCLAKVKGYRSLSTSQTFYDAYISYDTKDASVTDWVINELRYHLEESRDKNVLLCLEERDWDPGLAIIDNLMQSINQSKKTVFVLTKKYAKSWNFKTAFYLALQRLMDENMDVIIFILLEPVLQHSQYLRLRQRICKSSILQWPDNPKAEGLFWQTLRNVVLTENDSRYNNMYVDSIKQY
How it was run: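 TLR8/sAP HEK293 reporter cells, about 10^5 cells/ml, were exposed to graded ligand concentrations, and sAP was read at 620 nm with a chromogenic detection medium. Maximal response was compared across the dose-response curve, with area under the curve also reported. Quadruplicate samples were used.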

[6] = molecular target: Toll-like receptor 4 (Homo sapiens, UniProt O00206); assay: Agonist activity at human TLR4 stably expressed in HEK293 cells cotransfected with secreted alkaline phosphatase assessed as induction of NFkappaB activation by quanti-blue SEAP reporter gene based spectrophotometric method; how it was run: as §1
Sequence of Toll-like receptor 4 (O00206 whole entry): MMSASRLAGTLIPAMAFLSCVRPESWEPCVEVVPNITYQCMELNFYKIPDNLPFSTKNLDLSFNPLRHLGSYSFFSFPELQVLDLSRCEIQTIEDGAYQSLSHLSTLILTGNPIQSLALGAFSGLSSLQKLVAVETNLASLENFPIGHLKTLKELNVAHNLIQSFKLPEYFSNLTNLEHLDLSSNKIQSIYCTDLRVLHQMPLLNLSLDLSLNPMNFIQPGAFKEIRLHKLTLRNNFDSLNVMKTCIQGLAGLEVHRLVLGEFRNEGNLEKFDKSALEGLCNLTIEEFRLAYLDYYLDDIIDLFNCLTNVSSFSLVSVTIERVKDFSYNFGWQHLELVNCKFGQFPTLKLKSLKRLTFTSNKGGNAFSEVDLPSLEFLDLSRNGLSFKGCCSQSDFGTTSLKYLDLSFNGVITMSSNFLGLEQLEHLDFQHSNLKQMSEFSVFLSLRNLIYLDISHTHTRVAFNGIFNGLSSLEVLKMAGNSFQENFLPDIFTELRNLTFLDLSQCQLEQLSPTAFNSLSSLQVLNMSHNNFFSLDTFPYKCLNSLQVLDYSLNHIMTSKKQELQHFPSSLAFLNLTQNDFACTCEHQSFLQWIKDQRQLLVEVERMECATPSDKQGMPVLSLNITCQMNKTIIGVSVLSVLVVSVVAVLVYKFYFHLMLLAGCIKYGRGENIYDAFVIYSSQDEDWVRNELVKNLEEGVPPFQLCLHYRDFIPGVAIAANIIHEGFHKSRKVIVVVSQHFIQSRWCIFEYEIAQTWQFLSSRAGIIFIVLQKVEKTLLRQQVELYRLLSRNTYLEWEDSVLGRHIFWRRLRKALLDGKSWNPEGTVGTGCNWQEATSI

| SMILES | Activity [1] | Activity [2] | Activity [3] | Activity [4] | RUmax [5] | Activity [6] |
| --- | --- | --- | --- | --- | --- | --- |
| CCCCCn1cc(-c2ccc(-c3ccccc3)cc2)nc1N | inactive | inactive | inactive | inactive | 0.47 | inactive |
| CCCCCn1cc(-c2cc(C)ccc2C)nc1N | inactive | inactive | inactive | inactive | 0.9 | inactive |
| CCCCCn1cc(-c2cccc(C)c2OC)nc1N | inactive | inactive | inactive | inactive | 0.7 | inactive |
| CCCCCn1cc(-c2cccc(OC)c2OC)nc1N | inactive | inactive | inactive | inactive | 0.6 | inactive |
| CCCCCn1cc(-c2ccc(F)cc2C)nc1N | inactive | inactive | inactive | inactive | 1.7 | inactive |
| CCCCCn1cc(-c2cccc(C)c2C)nc1N | inactive | inactive | inactive | inactive | 1.3 | inactive |
| CCCCCn1cc(-c2c(C)cccc2C)nc1N | inactive | inactive | inactive | inactive | 1.2 | inactive |
| CCCCCn1cc(-c2cccc(OC)c2)nc1N | inactive | inactive | inactive | inactive | 1.2 | inactive |
| CCCCCn1cc(-c2ccccc2C(F)(F)F)nc1N | inactive | inactive | inactive | inactive | 0.9 | inactive |
| CCCCCn1cc(-c2ccccc2CC)nc1N | inactive | inactive | inactive | inactive | 0.8 | inactive |
| CCCCCn1cc(-c2ccc(N)cc2)nc1N | inactive | inactive | inactive | inactive | 0.6 | inactive |
| CCCCCn1cc(-c2ccccc2OCc2ccccc2)nc1N.Cl | inactive | inactive | inactive | inactive | – | inactive |
| CCCCCn1c(-c2ccccc2)cnc1N.Cl | inactive | inactive | inactive | inactive | – | inactive |
